From ChEMBL document CHEMBL4138045 (Medchemcomm, 2017)
Activity calls are given as the source filed them. The rule behind the calls is not given here.

Tests used:
[1] = target: Delta-type opioid receptor (Mus musculus, UniProt P32300); assay: Displacement of [125I]BNtxA from mouse DOR expressed in CHO cell membranes after 90 mins by filter binding assay
Procedure, shortened: (§1)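 Competition binding with [125I]BNtxA (0.1 nM) in membranes of CHO cells expressing mouse MOR, DOR or KOR. Protein 10-20 μg mL-1, 90 min incubation. Ki obtained by nonlinear regression. At least 3 assays, mean ± SEM.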

[2] = organism: Mus musculus; assay: Selectivity ratio of Ki for mouse DOR to Ki for mouse MOR
[3] = target: T1, Kappa-type opioid receptor (Mus musculus, UniProt P33534); assay: Displacement of [125I]BNtxA from mouse KOR expressed in CHO cell membranes after 90 mins by filter binding assay; procedure, shortened: as §1
[4] = organism: Mus musculus; assay: Selectivity ratio of Ki for mouse KOR to Ki for mouse MOR
[5] = target: Mu-type opioid receptor (Mus musculus) (UniProt P42866); assay: Agonist activity at mouse MOR expressed in CHO cell membranes assessed as induction of [35S]GTPgammaS binding after 90 mins by scintillation spectroscopy relative to DAMGO; assay type: functional
[6] = target: T2, Mu-type opioid receptor (Mus musculus, UniProt P42866); assay: Displacement of [125I]BNtxA from mouse MOR expressed in CHO cell membranes after 90 mins by filter binding assay; procedure, shortened: as §1
[7] = target: T2, Mu-type opioid receptor; assay: Agonist activity at mouse MOR expressed in CHO cell membranes assessed as induction of [35S]GTPgammaS binding after 90 mins by scintillation spectroscopy; assay type: functional
Procedure, shortened: (§2)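 Agonist-stimulated [35S]GTPγS binding in membranes from opioid receptor-transfected cells. Membrane protein 50 µg mL-1, 90 min incubation. Potency taken as EC50. Three separate assays, each in triplicate, reported as mean ± SEM.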

[8] = tested on: Mus musculus; assay: Antinociceptive activity in CD1 mouse at 30 mg/kg, sc after 3 hrs by radiant heat tail flick method; assay type: functional, organism-based
Procedure, shortened: (§3)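 Time course in CD1 mice (n = 10) after sc dosing at 30 mg kg-1, measured by radiant heat tail flick. Two independent determinations.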

[9] = tested on: Mus musculus; assay: Antinociceptive activity in icv dosed CD1 mouse after 15 mins by radiant heat tail flick method; assay type: functional
Procedure, shortened: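 Compounds given intracerebroventricularly to groups of mice (n = 5) as cumulative doses. Tail-flick tested 15 min later, at peak effect, to build the dose-response curve and ED50. Two independent determinations.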

[10] = tested on: Mus musculus; assay: Antinociceptive activity in CD1 mouse at 30 mg/kg, sc after 30 mins by radiant heat tail flick method relative to control; assay type: functional
Procedure, shortened: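 CD1 mice (n = 10) dosed sc at 30 mg kg-1. Radiant heat tail-flick tested 30 min after injection. Values given as mean ± SEM percent antinociception.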

[11] = target: T1, Kappa-type opioid receptor; assay: Agonist activity at mouse KOR expressed in CHO cell membranes assessed as induction of [35S]GTPgammaS binding after 90 mins by scintillation spectroscopy; assay type: functional; procedure, shortened: as §2
[12] = target: Kappa-type opioid receptor (Mus musculus) (UniProt P33534); assay: Agonist activity at mouse KOR expressed in CHO cell membranes assessed as induction of [35S]GTPgammaS binding after 90 mins by scintillation spectroscopy relative to U50488H; assay type: functional
[13] = tested on: Mus musculus; assay: Antinociceptive activity in CD1 mouse at 30 mg/kg, sc after 30 mins in presence of MOR antagonist beta-FNA by radiant heat tail flick method; assay type: functional, organism-based
Procedure, shortened: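 CD1 mice (n = 10) given compound at 30 mg kg-1 sc, with or without β-funaltrexamine (40 mg kg-1 sc) 24 h before agonist. Tail-flick tested 30 min after the agonist.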

[14] = tested on: Mus musculus; assay: Antinociceptive activity in CD1 mouse at 30 mg/kg, sc after >24 hrs by radiant heat tail flick method; assay type: functional, organism-based; procedure, shortened: as §3
[15] = tested on: Mus musculus; assay: Antinociceptive activity in CD1 mouse at 7.5 ug, icv after >24 hrs by radiant heat tail flick method; assay type: functional, organism-based
Procedure, shortened: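 Time course in CD1 mice (n = 10) after icv administration of 7.5 µg, measured by tail flick. Two independent determinations.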

Sequence of Mu-type opioid receptor (Mus musculus) (P42866 whole entry): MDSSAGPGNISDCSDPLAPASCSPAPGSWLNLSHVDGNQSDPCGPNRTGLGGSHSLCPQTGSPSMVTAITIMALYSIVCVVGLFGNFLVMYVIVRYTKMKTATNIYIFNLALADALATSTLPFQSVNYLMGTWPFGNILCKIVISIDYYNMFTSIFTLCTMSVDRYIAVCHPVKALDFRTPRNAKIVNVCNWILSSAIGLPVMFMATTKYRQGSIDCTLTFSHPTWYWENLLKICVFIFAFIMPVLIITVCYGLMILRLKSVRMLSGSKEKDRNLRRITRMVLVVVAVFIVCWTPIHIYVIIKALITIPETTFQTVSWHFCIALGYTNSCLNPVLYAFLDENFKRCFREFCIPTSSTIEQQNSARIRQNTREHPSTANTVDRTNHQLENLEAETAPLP
T2 sequence (P42866 whole entry): as above
Sequence of Delta-type opioid receptor (P32300 whole entry): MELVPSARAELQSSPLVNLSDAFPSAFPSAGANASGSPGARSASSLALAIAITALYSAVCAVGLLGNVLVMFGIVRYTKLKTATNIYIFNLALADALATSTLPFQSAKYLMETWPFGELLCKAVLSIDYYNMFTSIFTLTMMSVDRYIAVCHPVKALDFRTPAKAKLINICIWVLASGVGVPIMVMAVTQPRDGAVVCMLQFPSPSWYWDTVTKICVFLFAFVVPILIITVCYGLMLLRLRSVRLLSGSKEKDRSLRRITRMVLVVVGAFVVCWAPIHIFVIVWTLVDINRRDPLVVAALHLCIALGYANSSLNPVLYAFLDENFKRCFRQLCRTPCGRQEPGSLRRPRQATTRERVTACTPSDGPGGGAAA
T1 sequence (P33534 whole entry): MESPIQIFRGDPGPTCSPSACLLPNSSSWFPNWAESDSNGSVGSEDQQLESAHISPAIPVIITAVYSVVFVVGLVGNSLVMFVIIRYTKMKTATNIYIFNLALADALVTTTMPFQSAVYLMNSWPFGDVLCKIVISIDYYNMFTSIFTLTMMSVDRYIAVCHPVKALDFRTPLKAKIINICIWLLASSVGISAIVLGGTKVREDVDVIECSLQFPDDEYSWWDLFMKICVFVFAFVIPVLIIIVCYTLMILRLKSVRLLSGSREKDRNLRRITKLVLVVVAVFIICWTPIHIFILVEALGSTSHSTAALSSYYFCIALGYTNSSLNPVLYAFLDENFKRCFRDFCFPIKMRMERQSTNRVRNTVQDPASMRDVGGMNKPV
Sequence of Kappa-type opioid receptor (Mus musculus) (P33534 whole entry): as above

| SMILES | Ki [1] | Ratio Ki [2] | Ki [3] | Ratio Ki [4] | Emax [5] | Ki [6] | EC50 [7] | Activity [8] | ED50 [9] | MPE [10] | EC50 [11] | Emax [12] | Activity [13] | Activity [14] | Activity [15] |
| --- | --- | --- | --- | --- | --- | --- | --- | --- | --- | --- | --- | --- | --- | --- | --- |
| CN1CC[C@]23c4c5ccc(O)c4O[C@H]2[C@@H](NC(=O)c2cccnc2)CC[C@@]3(O)[C@H]1C5 | 104 nM | 15 | > 100 nM | > 14.5 | 121% | 6.91 nM | 25.7 nM | – | – | – | – | – | – | – | – |
| CN1CC[C@]23c4c5ccc(O)c4O[C@H]2[C@@H](NC(=O)c2ccncc2)CC[C@@]3(O)[C@H]1C5 | 173 nM | 24.7 | > 100 nM | > 14.2 | 115% | 7.02 nM | 26.4 nM | – | – | – | – | – | – | – | – |
| CN1CC[C@]23c4c5ccc(O)c4O[C@H]2[C@@H](O)C=C[C@H]3[C@H]1C5 [MORPHINE] | – | – | – | – | – | – | – | Active | 0.53 µg | – | – | – | – | – | – |
| CN1CC[C@]23c4c5ccc(O)c4O[C@H]2[C@@H](NC(=O)c2ccncc2)C=C[C@H]3[C@H]1C5 | 65 nM | 32.5 | 77.9 nM | 39 | 114% | 2 nM | 4.62 nM | – | 2 µg | 38% | – | – | – | – | – |
| CN1CC[C@]23c4c5ccc(O)c4O[C@H]2[C@@H](NC(=O)c2cccnc2)C=C[C@H]3[C@H]1C5 | 34.4 nM | 27.5 | 19 nM | 15.2 | 114% | 1.25 nM | 2.83 nM | – | 0.51 µg | 35% | 58.8 nM | 87.9% | – | – | – |
| CN1CC[C@]23c4c5ccc(O)c4O[C@H]2[C@@H](NC(=O)c2cccnc2)CC[C@H]3[C@H]1C5 | 130 nM | 39.6 | 119 nM | 36.2 | 117% | 3.29 nM | 7.98 nM | – | 1.8 µg | 83% | – | – | inactive | Active | Active |
| CN1CC[C@]23c4c5ccc(O)c4O[C@H]2[C@H](NC(=O)/C=C/c2ccccc2)C=C[C@H]3[C@H]1C5 | – | – | – | – | 95.3% | – | – | – | – | – | – | 106% | – | – | – |
| COc1ccc2c3c1O[C@H]1[C@@H](NC(=O)c4ccncc4)C=C[C@H]4[C@@H](C2)N(C)CC[C@@]341 | 424 nM | 10.4 | > 100 nM | > 2.5 | – | 40.6 nM | – | – | – | – | – | – | – | – | – |
| CN1CC[C@]23c4c5ccc(O)c4O[C@H]2[C@@H](NC(=O)c2ccncc2)CC[C@H]3[C@H]1C5 | 198 nM | 53.2 | > 100 nM | > 26.8 | 115% | 3.73 nM | 8.16 nM | – | 0.7 µg | 78% | – | – | inactive | Active | Active |
